How the values were obtained:
[1] = biological target: T1, recombinant DGKα (Rattus norvegicus, UniProt P51556); assay: DAG phosphorylation substrate assay; format: biochemical; conditions: DGKα-overexpressed HEK293T soluble proteomes
How it was run: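 IC50 derived from a dose–response curve of DAG phosphorylation by recombinant DGKα across a range of test compound concentrations. Data are means ± standard error of the mean of two biological replicates, and a 95% confidence interval is given for the IC50.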

[2] = biological target: T1, recombinant DGKα; assay: LC–MS quantitative chemical proteomic assay; format: binding
[3] = biological target: BRAF (Homo sapiens, UniProt P15056); assay: LC–MS quantitative chemical proteomic assay; format: binding; conditions: ATP 1 mM
Chain of BRAF (P15056 whole entry): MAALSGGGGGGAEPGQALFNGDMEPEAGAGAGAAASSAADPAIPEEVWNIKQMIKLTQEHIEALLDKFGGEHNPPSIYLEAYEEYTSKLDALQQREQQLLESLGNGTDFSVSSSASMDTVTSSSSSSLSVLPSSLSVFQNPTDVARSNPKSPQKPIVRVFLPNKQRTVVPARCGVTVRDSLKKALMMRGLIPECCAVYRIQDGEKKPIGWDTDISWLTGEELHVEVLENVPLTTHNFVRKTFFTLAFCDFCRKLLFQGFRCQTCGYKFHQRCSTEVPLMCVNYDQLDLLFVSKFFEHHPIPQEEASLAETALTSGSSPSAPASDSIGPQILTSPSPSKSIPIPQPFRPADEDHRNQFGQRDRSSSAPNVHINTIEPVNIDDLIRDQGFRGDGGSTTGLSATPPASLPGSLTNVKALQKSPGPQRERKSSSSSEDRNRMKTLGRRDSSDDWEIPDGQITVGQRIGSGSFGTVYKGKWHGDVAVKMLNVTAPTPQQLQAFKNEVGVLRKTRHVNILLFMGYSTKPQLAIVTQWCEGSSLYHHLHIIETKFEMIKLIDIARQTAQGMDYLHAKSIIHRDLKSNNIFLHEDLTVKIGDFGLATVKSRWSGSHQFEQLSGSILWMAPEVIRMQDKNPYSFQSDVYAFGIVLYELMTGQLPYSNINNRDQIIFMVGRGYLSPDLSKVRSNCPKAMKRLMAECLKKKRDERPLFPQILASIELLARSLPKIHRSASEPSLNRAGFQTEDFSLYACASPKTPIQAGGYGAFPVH

[4] = biological target: HSP70-1A/B (Homo sapiens, UniProt P0DMV8); assay: LC–MS quantitative chemical proteomic assay; format: binding; conditions: ATP 1 mM
Chain of HSP70-1A/B (P0DMV8 whole entry): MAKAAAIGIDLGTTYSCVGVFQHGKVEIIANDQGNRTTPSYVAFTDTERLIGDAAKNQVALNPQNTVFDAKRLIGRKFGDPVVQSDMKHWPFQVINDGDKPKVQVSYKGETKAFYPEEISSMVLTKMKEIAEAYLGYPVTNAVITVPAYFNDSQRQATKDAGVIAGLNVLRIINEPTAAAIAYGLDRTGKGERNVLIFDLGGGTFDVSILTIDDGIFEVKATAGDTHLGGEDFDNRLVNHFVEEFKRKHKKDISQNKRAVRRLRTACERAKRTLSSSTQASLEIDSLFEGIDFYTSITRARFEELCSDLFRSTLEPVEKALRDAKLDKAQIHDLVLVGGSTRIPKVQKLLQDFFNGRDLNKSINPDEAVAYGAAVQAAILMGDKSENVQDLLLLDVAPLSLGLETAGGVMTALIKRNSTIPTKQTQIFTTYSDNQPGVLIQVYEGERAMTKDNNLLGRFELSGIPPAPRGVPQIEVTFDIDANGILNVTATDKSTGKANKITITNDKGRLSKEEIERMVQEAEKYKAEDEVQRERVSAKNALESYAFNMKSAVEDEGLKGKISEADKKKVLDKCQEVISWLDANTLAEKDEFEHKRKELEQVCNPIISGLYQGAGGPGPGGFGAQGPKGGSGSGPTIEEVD

T1 sequence (P51556 whole entry): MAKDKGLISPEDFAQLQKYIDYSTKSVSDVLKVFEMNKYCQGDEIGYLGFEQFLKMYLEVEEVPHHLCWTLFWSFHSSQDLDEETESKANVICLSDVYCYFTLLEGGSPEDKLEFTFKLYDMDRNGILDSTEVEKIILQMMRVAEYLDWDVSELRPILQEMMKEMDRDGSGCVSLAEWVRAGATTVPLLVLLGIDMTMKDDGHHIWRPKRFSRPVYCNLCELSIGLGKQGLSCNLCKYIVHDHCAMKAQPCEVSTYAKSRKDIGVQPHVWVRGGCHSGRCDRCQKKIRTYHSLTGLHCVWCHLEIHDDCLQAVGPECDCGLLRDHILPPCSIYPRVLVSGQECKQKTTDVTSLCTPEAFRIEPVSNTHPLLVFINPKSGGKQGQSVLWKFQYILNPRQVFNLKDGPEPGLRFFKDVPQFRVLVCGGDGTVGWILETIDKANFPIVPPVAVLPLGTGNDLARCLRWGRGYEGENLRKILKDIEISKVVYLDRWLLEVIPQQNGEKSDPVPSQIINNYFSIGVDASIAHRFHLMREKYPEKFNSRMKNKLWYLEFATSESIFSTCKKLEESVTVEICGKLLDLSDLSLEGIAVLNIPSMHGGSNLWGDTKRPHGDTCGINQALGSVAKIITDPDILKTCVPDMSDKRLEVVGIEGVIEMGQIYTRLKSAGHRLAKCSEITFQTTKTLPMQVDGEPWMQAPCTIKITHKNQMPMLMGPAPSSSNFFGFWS

blockade of recombinant DGKα catalytic activity [1] | blockade of probe labeling at primary ATP-binding sites (DAGKc/DAGKa) ([2]; RLM001 10 mM, ATP 1 mM) | SILAC ratio (SR), C1-binding site ([2]; free ATP (1 mM)) | SILAC ratio (SR), BRAF [3] | SILAC ratio (SR), HSP70-1A K56/HSP70-1B K56 [4] | Structure (SMILES)
blockade of catalytic activity |  |  |  |  | Cc1nc2sccn2c(=O)c1CCN1CCC(=C(c2ccccc2)c2ccc(F)cc2)CC1 [R59022]
 | near-complete blockade of probe labeling | ~ 2 | > 5 | > 5 | Nc1ncnc2c1ncn2[C@@H]1O[C@H](COP(=O)(O)OP(=O)(O)OP(=O)(O)O)[C@@H](O)[C@H]1O [ATP]
blockade of catalytic activity |  |  |  |  | Cc1nc2sccn2c(=O)c1CCN1CCC(=C(c2ccc(F)cc2)c2ccc(F)cc2)CC1 [ritanserin]

— paper PMC5771882 (Biochemistry, 2017)
